Calls of active or inactive are those of the source. The calls are words filed in the database; no cut-off is given here.

The test system of experiment [1] is SK-MEL-2. In words: Cytotoxicity against human SK-MEL-2 cells assessed as cell growth at 5 uM by SRB assay. It is filed as functional. To be noted: read-out: Activity.
Experiment [2] has as its system SF-539. In words: Cytotoxicity against human SF539 cells assessed as cell growth at 50 uM by SRB assay. The conditions noted are these: read-out: Activity. Format: functional. A general note: The SRB assay estimates cell density from bound dye.
The subject of experiment [3] is M14. Nature of the experiment: Cytotoxicity against human M14 cells assessed as cell growth at 0.5 uM by SRB assay. It is filed as functional. To be noted: read-out: Activity.
The nature of experiment [4]: Cytotoxicity against human NCI-ADR-RES cells assessed as cell growth at 50 uM by SRB assay. To be noted: read-out: Activity. It is filed as functional.
Experiment [5] concerns NCI-H23. In words: Cytotoxicity against human NCI-H23 cells assessed as cell growth at 5 uM by SRB assay. Format: functional. The conditions noted are these: read-out: Activity.
Experiment [6] concerns NCI-H460. In words: Cytotoxicity against human NCI-H460 cells by SRB assay. Format: functional. In short, it runs like this:
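NCI-60 panel screen; 5-dose testing giving GI50 per cell line, plus a single 10 µM one-dose test. Method details not given beyond the NCI screen.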

Experiment [7] has as its system NCI-H226. In words: Cytotoxicity against human NCI-H226 cells assessed as cell growth at 0.05 uM by SRB assay. Format: functional. The conditions noted are these: read-out: Activity.
Experiment [8] concerns K562. In words: Cytotoxicity against human K562 cells assessed as cell growth inhibition after 72 hrs by MTS assay. It is filed as functional, cell-based. The conditions noted are these: K562, 72 h. In general terms: Tetrazolium assays rely on reduction of a dye to a coloured formazan, in cell work by metabolically active cells.
The test system of experiment [9] is SF-268. Nature of the experiment: Cytotoxicity against human SF268 cells assessed as cell growth at 50 uM by SRB assay. Format: functional. To be noted: read-out: Activity.
Experiment [10] concerns K562. In words: Induction of apoptosis in human K562 cells assessed as increase in caspase 3/7 activity at 1 uM by luminescence analysis. To be noted: TDE = time-dependent effect. It is filed as functional, cell-based. In short, it runs like this:
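K562 cells at 2 × 10^5 cells/mL treated with vehicle or 1 µM compound for 24 or 48 h. Lysates assayed with a luminogenic DEVD-aminoluciferin caspase-3/7 substrate and read by luminescence. Four wells (eight for control); unpaired t-test vs control; repeated on two days.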

Experiment [11] relates to CHO. In words: Induction of apoptosis in CHO cells assessed as increase in sub-G0/G1 cell population at 1 uM after 49 hrs by propidium iodide staining based flow cytometry. Format: functional. To be noted: Cricetulus griseus. The method in brief:
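CHO cells grown to confluence in α-MEM/10% FCS, serum-starved 48 h (0% FCS), then seeded at 2 × 10^5 cells/mL and repleted with 10% FCS. Continuously treated from repletion with 1 µM compound (10 µM etoposide, DMSO control) for various times. Propidium iodide DNA staining, flow cytometric phase distribution including sub-G0/G1.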
A general note: A flow cytometer gives signals particle by particle.

The target of experiment [12] is DNA topoisomerase 2-alpha (Homo sapiens) (UniProt P11388). In words: Inhibition of full-length human recombinant topoisomerase 2-alpha-mediated decatenation activity of kDNA at >10 uM by ethidium bromide based gel-assay.
Experiment [13] concerns CHO. In words: Induction of cell cycle arrest in CHO cells assessed as accumulation at G2/M phase at 1 uM by propidium iodide staining based flow cytometry. It is filed as functional. To be noted: Cricetulus griseus.
The test system of experiment [14] is K562. In words: Induction of apoptosis in human K562 cells assessed as increase in proportion of apoptotic and apoptotic/necrotic cells at 1 uM after 24 to 48 hrs by annexin V-FITC/propidium iodide staining based two-color fluorescence flow cytometry. It is filed as functional, cell-based. In short, it runs like this: (§1)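 K562 cells (1 × 10^6/mL), untreated or given 1 µM compound (10 µM etoposide control) at 37 °C for 24 h or 48 h. Annexin V-FITC plus propidium iodide two-colour flow cytometry. Cells are scored as viable, apoptotic-only (annexin+/PI−), apoptotic/necrotic (annexin+/PI+) or necrotic.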

Experiment [15] has as its target DNA topoisomerase 2-alpha (Homo sapiens) (UniProt P11388). In words: Inhibition of full-length human recombinant topoisomerase 2-alpha assessed as conversion of […] DNA at 100 uM by ethidium bromide based gel-assay.
In experiment [16] the test system is K562. Nature of the experiment: Induction of apoptosis in human K562 cells assessed as decrease in proportion of viable cells at 1 uM after 24 to 48 hrs by annexin V-FITC/propidium iodide staining based two-color fluorescence flow cytometry. Format: functional, cell-based. The method in brief:
as §1

Experiment [17] relates to SK-OV-3. In words: Cytotoxicity against human SKOV3 cells assessed as cell growth at 50 uM by SRB assay. It is filed as functional. To be noted: read-out: Activity.
The subject of experiment [18] is SN12C. Nature of the experiment: Cytotoxicity against human SN12C cells assessed as cell growth at 50 uM by SRB assay. Format: functional. To be noted: read-out: Activity.
[19] abbreviates: read-out: LC50 (the source's name).
The mark [20] stands for this setting: read-out: pLC50 (the source's name) (converted).

Sequence of DNA topoisomerase 2-alpha (Homo sapiens) (P11388 whole entry): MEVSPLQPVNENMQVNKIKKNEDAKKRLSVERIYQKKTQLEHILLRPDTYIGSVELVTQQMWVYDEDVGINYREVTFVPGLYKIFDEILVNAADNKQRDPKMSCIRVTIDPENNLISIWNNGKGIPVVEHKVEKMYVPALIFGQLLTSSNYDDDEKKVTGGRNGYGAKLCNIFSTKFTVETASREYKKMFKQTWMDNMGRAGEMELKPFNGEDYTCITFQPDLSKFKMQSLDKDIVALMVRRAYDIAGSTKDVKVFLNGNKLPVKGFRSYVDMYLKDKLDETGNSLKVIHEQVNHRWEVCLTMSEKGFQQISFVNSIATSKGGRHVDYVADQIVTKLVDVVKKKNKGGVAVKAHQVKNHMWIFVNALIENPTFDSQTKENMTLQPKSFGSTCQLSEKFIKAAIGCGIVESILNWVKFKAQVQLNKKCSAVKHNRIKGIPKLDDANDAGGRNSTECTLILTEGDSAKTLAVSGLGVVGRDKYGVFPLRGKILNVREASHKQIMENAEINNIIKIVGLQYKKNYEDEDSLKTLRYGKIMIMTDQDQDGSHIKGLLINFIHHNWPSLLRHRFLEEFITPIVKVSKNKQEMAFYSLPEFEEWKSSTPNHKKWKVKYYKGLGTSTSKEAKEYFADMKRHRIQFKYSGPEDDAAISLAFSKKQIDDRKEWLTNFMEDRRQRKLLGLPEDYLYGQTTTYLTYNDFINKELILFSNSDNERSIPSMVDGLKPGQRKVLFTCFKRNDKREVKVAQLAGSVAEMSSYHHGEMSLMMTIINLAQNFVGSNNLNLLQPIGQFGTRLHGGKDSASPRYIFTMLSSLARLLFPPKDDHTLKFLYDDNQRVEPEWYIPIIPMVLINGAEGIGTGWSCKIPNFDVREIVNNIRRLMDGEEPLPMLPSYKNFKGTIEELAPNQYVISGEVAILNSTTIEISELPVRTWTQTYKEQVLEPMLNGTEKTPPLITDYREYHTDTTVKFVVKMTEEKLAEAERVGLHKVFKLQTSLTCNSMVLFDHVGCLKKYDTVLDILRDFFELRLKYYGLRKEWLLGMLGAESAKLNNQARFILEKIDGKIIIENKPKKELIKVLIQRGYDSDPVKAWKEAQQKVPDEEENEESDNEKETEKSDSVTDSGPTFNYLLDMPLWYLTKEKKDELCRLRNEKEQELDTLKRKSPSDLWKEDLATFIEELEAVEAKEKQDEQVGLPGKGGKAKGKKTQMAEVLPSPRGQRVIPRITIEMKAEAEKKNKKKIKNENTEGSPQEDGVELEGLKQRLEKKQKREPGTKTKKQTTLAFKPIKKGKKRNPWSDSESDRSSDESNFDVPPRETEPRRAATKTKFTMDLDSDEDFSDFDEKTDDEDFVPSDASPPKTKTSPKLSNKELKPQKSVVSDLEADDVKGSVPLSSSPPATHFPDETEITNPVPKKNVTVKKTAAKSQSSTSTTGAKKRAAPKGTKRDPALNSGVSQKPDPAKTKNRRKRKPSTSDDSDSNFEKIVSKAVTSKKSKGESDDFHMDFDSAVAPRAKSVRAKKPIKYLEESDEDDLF

In the case of `COc1cc([C@@H]2c3cc4c(cc3[C@@H](NC(=O)CN3CCN(CCCCCCN5CCN(CC(=O)N[C@@H]6c7cc8c(cc7[C@@H](c7cc(OC)c(O)c(OC)c7)[C@H]7C(=O)OC[C@@H]76)OCO8)CC5)CC3)[C@H]3COC(=O)[C@H]23)OCO4)cc(OC)c1O`, the growth at 5 µM worked out at 86% in experiment [1] and 44% in experiment [5]. Moreover, the figures for the growth at 50 µM in experiment [2], in experiment [4] and in experiment [9] were -38%, 87% and 10%, respectively. The growth at 0.5 µM in [3] came to 79%. Also, the values for the GI50 in [6] (read-out: GI50) and in [6] (read-out: pGI50 (converted)) were 261 nM and 263 nM, respectively. The CC50 is > 50 µM in experiment [6] (setting [19]) and > 50.1 µM in experiment [6] (setting [20]). The TGI in experiment [6] (read-out: TGI) was 9.45 µM; in [6] (read-out: pTGI (converted)) it was 9.55 µM. Moreover, the growth at 0.05 µM in experiment [7] was 87%. In experiment [8], the half-inhibitory concentration (IC50) was 41 nM.

As for `COc1cc([C@@H]2c3cc4c(cc3[C@@H](NC(=O)CN3CCN(CCCCCCCCCCN5CCN(CC(=O)N[C@@H]6c7cc8c(cc7[C@@H](c7cc(OC)c(O)c(OC)c7)[C@H]7C(=O)OC[C@@H]76)OCO8)CC5)CC3)[C@H]3COC(=O)[C@H]23)OCO4)cc(OC)c1O`, the growth at 5 µM is 47% in experiment [1] and -35% in [5]. Besides, in [10], the Activity entry is “tde”. The outcome in experiment [11], in [13], in experiment [14] and in experiment [16] was Active. The growth at 0.5 µM in experiment [3] is 65%. The “Inhibition of decatenation activity (qualitative)” value in [12] is “Active”. Further, the growth at 50 µM in experiment [4] is 23%; in experiment [9], -40%; in experiment [17], -100%; in experiment [18], -44%. In addition, the GI50 in [6] (read-out: GI50) is 2660 nM; in [6] (read-out: pGI50 (converted)) it was 2630 nM. Further, the CC50 in experiment [6] (setting [19]) and in experiment [6] (setting [20]) was 26.9 µM each time. In addition, the TGI in experiment [6] (read-out: TGI) is 9.82 µM; in experiment [6] (read-out: pTGI (converted)) it was 9.77 µM. Moreover, the growth at 0.05 µM in experiment [7] was 83%. The “Inhibition (qualitative activity call)” value in experiment [15] is “Active”. In [8], the IC50 came out at 44 nM.

The term IC50 denotes the concentration that inhibits the measured activity by half.

The record behind these values is ChEMBL document CHEMBL3588757, “Structure-based design, synthesis and biological testing of piperazine-linked bis-epipodophyllotoxin etoposide analogs” (Bioorg Med Chem, 2015).
